From ChEMBL document CHEMBL1275449, “Potent in vitro antifungal activities of naturally occurring acetylenic acids” (Antimicrob Agents Chemother, 2008)
≈ marks a conversion by molar mass, not a printed value. Calls of active or inactive are those of the source. The calls are words filed in the database; no cut-off is given here.

Experiments:
[1] = test system: Trichophyton rubrum; assay: Antifungal activity against Trichophyton rubrum ATCC 10218 by CLSI method; type: functional, organism-based
Method in brief: (§1)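 Growth scraped from 1- to 6-week-old potato dextrose slants and filtered through Miracloth. Diluted in 5% Alamar blue-RPMI 1640 (MOPS pH 7.0) to 2.7 × 10⁴ CFU/ml. Eleven twofold dilutions in duplicate. Fluorescence at 544 nm excitation/590 nm emission read before and after 35°C, 5 days. IC50 fitted from percent growth. MIC taken as no detectable growth; MFC from clear or blue wells plated on PD agar.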

[2] = test system: Trichophyton rubrum; assay: Antifungal activity against Trichophyton rubrum ATCC MYA-4438 by CLSI method; type: functional, organism-based; method in brief: as §1
[3] = test system: Trichophyton mentagrophytes; assay: Antifungal activity against Trichophyton mentagrophytes ATCC 9533 by CLSI method; type: functional, organism-based; method in brief: as §1
[4] = test system: Trichophyton mentagrophytes; assay: Antifungal activity against Trichophyton mentagrophytes ATCC MYA-4439 by CLSI method; type: functional, organism-based; method in brief: as §1
[5] = test system: Cryptococcus neoformans; assay: Antifungal activity against Cryptococcus neoformans ATCC 66031 after 72 hrs by CLSI method; type: functional, organism-based; details: ATCC 66031, 72 h
Method in brief: (§2)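 SD broth replaced RPMI because growth in RPMI was poor; other CLSI conditions were kept. Inoculum was 1.5 × 10³ CFU/ml from colonies on SD agar, checked by plating. Twofold serial dilutions (11 concentrations) in 20% DMSO-saline were tested in duplicate. OD530 was read before and after incubation at 35°C for 72 h. Percent growth gave IC50; the MIC is the lowest concentration with no detectable growth.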

[6] = test system: Cryptococcus neoformans; assay: Antifungal activity against Cryptococcus neoformans ATCC 90113 after 72 hrs by CLSI method; type: functional, organism-based; details: ATCC 90113, 72 h; method in brief: as §2
[7] = test system: Candida tropicalis; assay: Antifungal activity against Candida tropicalis ATCC 750 after 48 hrs by CLSI method; type: functional, organism-based; details: ATCC 750, 48 h
Method in brief: (§3)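 Yeast suspensions made from 3-5 colonies off 24-72 h SD agar plates in saline. They were diluted by OD630 standard curve in RPMI 1640 (0.2% dextrose, 0.03% glutamine, 0.165 M MOPS, pH 7.0) to 1.5 × 10³ CFU/ml. Twofold dilutions (11 concentrations, 20% DMSO-saline) run in duplicate. OD530 read before and after 35°C, 48 h. Line values are top test concentrations; no-growth endpoints give MIC/MFC.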

[8] = test system: Candida parapsilosis; assay: Antifungal activity against Candida parapsilosis ATCC 22019 after 48 hrs by CLSI method; type: functional, organism-based; details: Lodderomyces parapsilosis, ATCC 22019, 48 h; method in brief: as §3
[9] = test system: Pichia kudriavzevii; assay: Antifungal activity against Candida krusei ATCC 6258 after 48 hrs by CLSI method; type: functional, organism-based; details: ATCC 6258, 48 h
Method in brief: (§4)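 Candida inocula came from 24–72-h SD agar colonies suspended in saline. They were diluted by OD630 standard curve into RPMI 1640 (0.2% dextrose, 0.03% glutamine, 0.165 M MOPS, pH 7.0) to 1.5 × 10³ CFU/ml. Compounds were run as 11 twofold dilutions in 20% DMSO-saline, in duplicate, at 35°C for 48 h, with OD530 read before and after. Percent growth at the top concentration, IC50, MIC, and MFC (SD agar plating) were derived.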

[10] = test system: Nakaseomyces glabratus; assay: Antifungal activity against Candida glabrata ATCC 90030 after 48 hrs by CLSI methodCandida glabrata; type: functional, organism-based; details: ATCC 90030, 48 h; method in brief: as §4
[11] = test system: Candida albicans; assay: Antifungal activity against Fluconazole resistant Candida albicans clinical isolate 17 after 48 hrs by CLSI method; type: functional, organism-based
Method in brief: (§5)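 CLSI broth microdilution. Colonies from 24–72 h SD agar suspended in saline and sized by OD630 standard curve. Inoculum 1.5 × 10³ CFU/ml (final) in RPMI 1640 (0.2% dextrose, 0.03% glutamine, 0.165 M MOPS, pH 7.0). Twofold dilutions (11 levels) from 20% DMSO-saline, in duplicate. 35°C for 48 h, OD530 read before and after. IC50 fitted from % growth. MIC: no detectable growth. MFC: subculture onto SD agar.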

[12] = test system: Candida albicans; assay: Antifungal activity against Fluconazole resistant Candida albicans clinical isolate 1 after 48 hrs by CLSI method; type: functional, organism-based; method in brief: as §5
[13] = test system: Aspergillus flavus; assay: Antifungal activity against Aspergillus flavus ATCC 204304 at 10.8 uM after 48 hrs by CLSI method; type: functional, organism-based
[14] = test system: Candida albicans; assay: Antifungal activity against Candida albicans ATCC 200955 after 48 hrs by CLSI method; type: functional, organism-based; details: ATCC 200955, 48 h; method in brief: as §5
[15] = test system: Aspergillus niger; assay: Antifungal activity against Aspergillus niger ATCC 16404 at 10.8 uM after 48 hrs by CLSI method; type: functional, organism-based
[16] = test system: Candida albicans; assay: Antifungal activity against Candida albicans ATCC 90028 after 48 hrs by CLSI method; type: functional, organism-based; details: ATCC 90028, 48 h; method in brief: as §5
[17] = test system: Candida albicans; assay: Antifungal activity against Candida albicans ATCC 32354 after 48 hrs by CLSI method; type: functional, organism-based; details: ATCC 32354, 48 h; method in brief: as §5
[18] = test system: Candida albicans; assay: Antifungal activity against Candida albicans ATCC 14053 after 48 hrs by CLSI method; type: functional, organism-based; details: ATCC 14053, 48 h; method in brief: as §5
[19] = test system: Candida albicans; assay: Antifungal activity against Candida albicans ATCC 60193 after 48 hrs by CLSI method; type: functional, organism-based; details: ATCC 60193, 48 h; method in brief: as §5
[20] = test system: Aspergillus niger; assay: Antifungal activity against Aspergillus niger ATCC 16404 after 48 h by CLSI method; details: ATCC 16404, 48 h
[21] = test system: Aspergillus flavus; assay: Antifungal activity against Aspergillus flavus ATCC 204304 after 48 h by CLSI method; details: ATCC 204304, 48 h
[22] = test system: Aspergillus fumigatus; assay: Antifungal activity against Aspergillus fumigatus ATCC 90906 after 48 h by CLSI method; details: ATCC 90906, 48 h
[23] = test system: Aspergillus fumigatus; assay: Antifungal activity against Aspergillus fumigatus ATCC 204305 after 48 h by CLSI method; details: ATCC 204305, 48 h

C[C@@H]1[C@H](O)[C@@H](C)/C=C/C=C/C=C/C=C/C=C/C=C/C=C/[C@H](O[C@@H]2O[C@H](C)[C@@H](O)[C@H](N)[C@@H]2O)C[C@@H]2O[C@](O)(C[C@@H](O)C[C@@H](O)[C@H](O)CC[C@@H](O)C[C@@H](O)CC(=O)O[C@H]1C)C[C@H](O)[C@H]2C(=O)O [AMPHOTERICIN B]
IC50 [1]: 600 nM | MFC [1]: 1.4 µM (≈ 1.29 µg/mL) | MIC [1]: 1.4 µM (≈ 1.29 µg/mL) | IC50 [2]: 600 nM | MFC [2]: 5.4 µM (≈ 4.99 µg/mL) | MIC [2]: 1.4 µM (≈ 1.29 µg/mL) | IC50 [3]: 600 nM | MFC [3]: 2.7 µM (≈ 2.5 µg/mL) | MIC [3]: 2 µM (≈ 1.85 µg/mL) | IC50 [4]: 900 nM | MFC [4]: 1.4 µM (≈ 1.29 µg/mL) | MIC [4]: 1.4 µM (≈ 1.29 µg/mL) | IC50 [5]: 80 nM | MFC [5]: 0.34 µM (≈ 0.314 µg/mL) | MIC [5]: 0.34 µM (≈ 0.314 µg/mL) | IC50 [6]: 300 nM | MFC [6]: 0.7 µM (≈ 0.647 µg/mL) | MIC [6]: 0.7 µM (≈ 0.647 µg/mL) | IC50 [7]: 300 nM | MFC [7]: 1.4 µM (≈ 1.29 µg/mL) | MIC [7]: 1 µM (≈ 0.924 µg/mL) | IC50 [8]: 300 nM | MFC [8]: 5.4 µM (≈ 4.99 µg/mL) | MIC [8]: 2 µM (≈ 1.85 µg/mL) | MFC [9]: 2.7 µM (≈ 2.5 µg/mL) | MIC [9]: 2 µM (≈ 1.85 µg/mL) | IC50 [10]: 400 nM | MFC [10]: 1.4 µM (≈ 1.29 µg/mL) | MIC [10]: 1.4 µM (≈ 1.29 µg/mL) | IC50 [11]: 200 nM | MFC [11]: 1.4 µM (≈ 1.29 µg/mL) | MIC [11]: 1 µM (≈ 0.924 µg/mL) | IC50 [12]: 200 nM | MFC [12]: 1.4 µM (≈ 1.29 µg/mL) | MIC [12]: 1 µM (≈ 0.924 µg/mL) | Activity [13]: inactive | IC50 [14]: 600 nM | MFC [14]: 2.7 µM (≈ 2.5 µg/mL) | MIC [14]: 2.7 µM (≈ 2.5 µg/mL) | Activity [15]: inactive | MFC [16]: 1.4 µM (≈ 1.29 µg/mL) | MIC [16]: 1 µM (≈ 0.924 µg/mL) | MFC [17]: 1.4 µM (≈ 1.29 µg/mL) | MIC [17]: 1 µM (≈ 0.924 µg/mL) | MFC [18]: 1.4 µM (≈ 1.29 µg/mL) | MIC [18]: 1 µM (≈ 0.924 µg/mL) | IC50 [19]: 200 nM | MFC [19]: 1.4 µM (≈ 1.29 µg/mL) | MIC [19]: 1 µM (≈ 0.924 µg/mL) | IC50 [20]: 900 nM | MIC [20]: 2 µM (≈ 1.85 µg/mL) | IC50 [21]: 1500 nM | MIC [21]: 2.7 µM (≈ 2.5 µg/mL) | IC50 [22]: 900 nM | MFC [22]: 2.7 µM (≈ 2.5 µg/mL) | MIC [22]: 1.4 µM (≈ 1.29 µg/mL) | IC50 [23]: 1200 nM | MFC [23]: 10.8 µM (≈ 9.98 µg/mL) | MIC [23]: 2 µM (≈ 1.85 µg/mL)
